From publication PMC8911105 (Journal of Pharmaceutical Investigation, 2022)
Read-outs that look alike come from different tables or passages of the source.

Experiments:
[1] = Body weight of rats during 1,25; assay type: in vivo, rat; details: after pretreatment with 1,25(OH)2D3 2.56 nmol/kg/day for four days
rat OCTN1 (rOCTN1) = assay: RT-qPCR of rOCTN1 mRNA expression in organs of 1,25; assay type: in vivo; details: for Decrease in rOCTN1 mRNA expression level compared to control rats: 2.56 nmol/kg/day i.p. for four days, normalized to GAPDH
[2] = mice; oral administration; ref Kato et al. [2010]; cited from earlier work
[3] = Basal level of endogenous ergothioneine in plasma, urine and tissues; assay type: in vivo, rat; details: for Decrease in Kp of basal endogenous ergothioneine after 1,25(OH)2D3 pretreatment: treated vs control
Method in brief: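 Rats got 1,25(OH)2D3 2.56 nmol/kg/day for four days, with no ergothioneine given. Tail-vein blood (0.3 mL) was drawn 30 min before each dose and at the same time on days 5–6. Urine was collected over 24 h from day 5 to 6, and seven tissues were taken on day 6. LC-MS/MS was run with a 2–10,000 ng/mL calibration (LLOQ 2 ng/mL). n = 5 control, 6 treated; means ± SD; unpaired two-tailed t-test.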

[4] = humans; oral administration; ref Cheah et al. [2017]; cited from earlier work
[5] = assay type: in vivo, rat
Method in brief: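 After four days of 1,25(OH)2D3 pretreatment, rats under ip Zoletil/Rompun (20 mg/kg) had femoral vein and artery cannulated. Aqueous ergothioneine (2 mg/mL) was given at 2 mg/kg IV. Plasma was sampled 0–1,440 min with heparinized-saline replacement. Plasma and urine were diluted 50- and 100-fold with 1% BSA for LC-MS/MS. AUC, CL, Vss and MRT came from non-compartmental analysis. Kp fold change was exogenous over basal Kp.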

[6] = brain, 1,25(OH)2D3-treated rats
[7] = heart, 1,25(OH)2D3-treated rats
[8] = kidney, 1,25(OH)2D3-treated rats
[9] = muscle, 1,25(OH)2D3-treated rats
[10] = spleen, 1,25(OH)2D3-treated rats
[11] = 2 mg/kg IV, 1,25(OH)2D3-treated rats

C=C1/C(=C\C=C2/CCC[C@]3(C)[C@@H]([C@H](C)CCCC(C)(C)O)CC[C@@H]23)C[C@@H](O)C[C@@H]1O [1,25(OH)2D3, 1α,25-dihydroxyvitamin D3]
Weight gain compared with control rats [1]: significantly lower
Decrease in rOCTN1 mRNA expression level compared to control rats (rat OCTN1 (rOCTN1); brain): 27%
Decrease in rOCTN1 mRNA expression level compared to control rats (rat OCTN1 (rOCTN1); kidney): 77%
Change in rOCTN1 mRNA levels (rat OCTN1 (rOCTN1); other tissues, such as the liver, spleen, and heart): no significant changes

C[N+](C)(C)[C@@H](Cc1c[nH]c(=S)[nH]1)C(=O)[O-] [ergothioneine, l-ergothioneine]
Urinary recovery of ergothioneine [2]: < 4%
Cumulative amount of ergothioneine excreted in urine for 24 h (basal, endogenous) ([3]; 1,25(OH)2D3-treated group): 1880 ng
Basal plasma level of endogenous ergothioneine compared with control ([3]; 1,25(OH)2D3-treated group, third day to sixth day of pretreatment): significantly increased
Tissue partition coefficient (Kp), basal endogenous ergothioneine [3, 6]: 1.587 ± 0.929
Tissue partition coefficient (Kp), basal endogenous ergothioneine ([3]; brain, control rats): 3.585 ± 0.447
Cumulative amount of ergothioneine excreted in urine for 24 h (basal, endogenous) ([3]; control group): 3858 ng
Tissue partition coefficient (Kp), basal endogenous ergothioneine [3, 7]: 22.25 ± 15.27
Tissue partition coefficient (Kp), basal endogenous ergothioneine ([3]; heart, control rats): 34.59 ± 7.01
Tissue partition coefficient (Kp), basal endogenous ergothioneine [3, 8]: 20.56 ± 11.88
Tissue partition coefficient (Kp), basal endogenous ergothioneine ([3]; kidney, control rats): 60.85 ± 10.93
Decrease in Kp of basal endogenous ergothioneine after 1,25(OH)2D3 pretreatment ([3]; kidneys): 66.2%
Tissue partition coefficient (Kp), basal endogenous ergothioneine ([3]; liver, 1,25(OH)2D3-treated rats (n = 6)): 106.7 ± 62.3
Tissue partition coefficient (Kp), basal endogenous ergothioneine ([3]; liver, control rats (n = 5)): 224.4 ± 53.9
Decrease in Kp of basal endogenous ergothioneine after 1,25(OH)2D3 pretreatment ([3]; liver): 52.4%
Tissue partition coefficient (Kp), basal endogenous ergothioneine ([3]; lung, 1,25(OH)2D3-treated rats): 17.75 ± 11.47
Tissue partition coefficient (Kp), basal endogenous ergothioneine ([3]; lung, control rats): 30.67 ± 6.68
Tissue partition coefficient (Kp), basal endogenous ergothioneine [3, 9]: 4.471 ± 3.279
Tissue partition coefficient (Kp), basal endogenous ergothioneine ([3]; muscle, control rats): 8.385 ± 1.141
Decrease in Kp of basal endogenous ergothioneine after 1,25(OH)2D3 pretreatment ([3]; muscle): 46.7%
Tissue partition coefficient (Kp), basal endogenous ergothioneine [3, 10]: 15.22 ± 7.87
Tissue partition coefficient (Kp), basal endogenous ergothioneine ([3]; spleen, control rats): 42.50 ± 14.19
Decrease in Kp of basal endogenous ergothioneine after 1,25(OH)2D3 pretreatment ([3]; spleen): 64.2%
Urinary recovery of ergothioneine [4]: < 4%
CL [5, 11]: 1.894 ± 0.733 mL/min/kg
MRT [5, 11]: 33.50 ± 20.07 h
Urinary recovery of ergothioneine within 24 h [5, 11]: 1.08%
Vss [5, 11]: 3298 ± 959 mL/kg
AUC∞ ([5]; 2 mg/kg IV, 1,25(OH)2D3-treated rats (n = 6)): 1198 ± 457 µg·min/mL
CL ([5]; 2 mg/kg IV, control rats): 3.729 ± 1.734 mL/min/kg
MRT ([5]; 2 mg/kg IV, control rats): 27.11 ± 17.31 h
Urinary recovery of ergothioneine within 24 h ([5]; 2 mg/kg IV, control rats): 3.89%
Vss ([5]; 2 mg/kg IV, control rats): 4820 ± 1291 mL/kg
AUC∞ ([5]; 2 mg/kg IV, control rats (n = 7)): 647.5 ± 327.5 µg·min/mL
Decrease in total clearance in 1,25(OH)2D3-treated rats ([5]; 2 mg/kg IV, treated vs control): 49%
Increase in AUC∞ in 1,25(OH)2D3-treated rats ([5]; 2 mg/kg IV, treated vs control): 85%
Tissue partition coefficient (Kp), IV exogenous ergothioneine [5, 6]: 2.909 ± 0.448
Tissue partition coefficient (Kp), IV exogenous ergothioneine ([5]; brain, control rats): 4.799 ± 1.199
Tissue partition coefficient (Kp), IV exogenous ergothioneine [5, 7]: 39.88 ± 10.04
Tissue partition coefficient (Kp), IV exogenous ergothioneine ([5]; heart, control rats): 81.04 ± 37.23
Fold change of Kp (exogenous versus endogenous basal) ([5]; kidney, 1,25(OH)2D3-treated group): 3.70 fold
Tissue partition coefficient (Kp), IV exogenous ergothioneine [5, 8]: 76.12 ± 47.89
Fold change of Kp (exogenous versus endogenous basal) ([5]; kidney, control group): 3.13 fold
Tissue partition coefficient (Kp), IV exogenous ergothioneine ([5]; kidney, control rats): 190.7 ± 59.4
Tissue partition coefficient (Kp), IV exogenous ergothioneine ([5]; liver, 1,25(OH)2D3-treated rats (n = 6), 24 h after 2 mg/kg IV): 237.3 ± 82.8
Tissue partition coefficient (Kp), IV exogenous ergothioneine ([5]; liver, control rats (n = 5), 24 h after 2 mg/kg IV): 407.8 ± 113.9
Tissue partition coefficient (Kp), IV exogenous ergothioneine ([5]; lung, 1,25(OH)2D3-treated rats): 38.61 ± 8.48
Tissue partition coefficient (Kp), IV exogenous ergothioneine ([5]; lung, control rats): 57.37 ± 14.60
Tissue partition coefficient (Kp), IV exogenous ergothioneine [5, 9]: 10.25 ± 3.90
Tissue partition coefficient (Kp), IV exogenous ergothioneine ([5]; muscle, control rats): 19.43 ± 8.95
Tissue partition coefficient (Kp), IV exogenous ergothioneine [5, 10]: 21.89 ± 2.34
Tissue partition coefficient (Kp), IV exogenous ergothioneine ([5]; spleen, control rats): 70.56 ± 17.46
